Screens from PubChem BioAssay.
MC4R antagonist – human MC4R antagonism in cAMP assay; MC4R-expressing cells, MTII-stimulated cAMP, LANCE TR-FRET; inhibition, % at 6.5 µM; 360,000 tested, 0.48% active;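 active = inhibition above its plate's cutoff, the mean of tested wells on that plate plus 3 SD, cut at about 29% in these data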
Target sequence (P32245 whole entry, looked up): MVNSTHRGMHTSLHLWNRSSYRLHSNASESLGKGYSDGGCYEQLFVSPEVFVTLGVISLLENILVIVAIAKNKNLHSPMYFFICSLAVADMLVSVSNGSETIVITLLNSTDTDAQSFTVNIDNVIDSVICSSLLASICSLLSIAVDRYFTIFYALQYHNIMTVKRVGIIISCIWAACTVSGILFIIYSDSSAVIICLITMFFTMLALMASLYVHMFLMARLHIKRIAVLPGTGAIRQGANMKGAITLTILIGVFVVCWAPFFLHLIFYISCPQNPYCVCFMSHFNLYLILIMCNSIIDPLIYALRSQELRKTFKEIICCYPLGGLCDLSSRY
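Assay system: U2OS-MC4R stable cell line; Also added: Melanotan II; Technique: Eu-cAMP/anti-cAMP TR-FRET, emission 671 nm; Times: 30-min compound, 1-h challenge, 1-h detection, room temperature.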
EBI2 antag – antagonists of human EBI2 receptor | P32249 | EBI2 beta-arrestin recruitment, luminescence, 7a,25-OHC stimulated | inhibition, % at 5 µM | 360,000 tested, 0.81% active | AID 651636; in the data active = inhibition above about 38%;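 also: enzyme fragment complementation signal reports receptor beta-arrestin coupling in cells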
Myeloid diff 2 – promotes myeloid progenitor differentiation; ER-HoxA9 myeloid progenitors, lysozyme-GFP differentiation, flow cytometry; 360,000 tested, 1% active; calls only at 10 µM;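 active = normalized GFP-positive differentiation at or above the plate's own cutoff, the solvent-only control mean plus 3 SD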;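 also: cells exposed to compound for four days before flow analysis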
MC4R barr agon – agonists of human melanocortin 4 receptor (MC4R) beta-arrestin. activation, % at 8.9 µM. 360,000 tested, 0.98% active. AID 540308. U2OS MC4R beta-arrestin complementation, luminescence; percent of melanotan II response, DMSO zero. P32245;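 active = activation above a per-plate cutoff, the mean activation of sample wells on that plate plus 3 SD, cut at about 8% in these data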
Exocytosis inh – blocks lytic granule exocytosis | TALL-104 LAMP-1 surface exposure, flow cytometry; cells stimulated with thapsigargin and PMA | inhibition, % at 10 µM | 360,000 tested, 0.66% active;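 active = inhibition above about 55%, limit read from the data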
EBI2 conf – EBI2 (human) antagonism, single concentration confirmation; shares compounds with EBI2 antag; EBI2 beta-arrestin luminescence, 7a,25-OHC antagonism; inhibition, % at 5 µM; 2,400 tested, 29% active;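 active = inhibition of at least 50%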
EBI2 agonist – activates EBI2, counter-screen for EBI2 antagonists; shares compounds with EBI2 antag; EBI2-expressing cells, agonist mode, luminescence, 60 min; 0% vehicle, 100% 7α,25-dihydroxycholesterol control; activation, % at 5 µM; 2,400 tested, under 10 active; AID 652000;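 active = activation of at least 50%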
bGal counter – beta-galactosidase inhibition counter-screen. inhibition, % at 5 µM. purified beta-galactosidase, luminescent Galacton Star, 15 min. shares compounds with EBI2 antag. AID 652176. 2,400 tested, 1% active;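 active = replicate-average signal at least 3 plate SD below neutral wells, shown as high inhibition, flagging enzyme-inhibiting false positives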;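 also: higher means stronger loss of beta-gal luminescence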
Large screens that a line does not name were inactive (follow-up assays come after a bar, where shown). Shown are actives, neighbours in structure and some others; about 3.7% of the full set was active somewhere.

Cc1cc(C)c(C#N)c(SCC(O)COc2ccc(Br)cc2)n1 (stereo not given)	EBI2 antag 65 | EBI2 conf inactive | EBI2 agonist inactive | bGal counter inactive
CC1CCC2C(=O)N(c3ccc(Cc4ccncc4)cc3)C(=O)C2C1 (stereo not given)	none
Cc1ccc(/C=C/C(=O)N2CCC(Cc3ccccc3)CC2)cc1	EBI2 antag 96 | EBI2 conf 86 | EBI2 agonist inactive | bGal counter inactive
O=C(c1cc2ccccc2o1)N1CCN(C/C=C/c2ccccc2)CC1	EBI2 antag 85.5 | EBI2 conf 59.1 | EBI2 agonist inactive | bGal counter inactive
CCc1cc2cccc(C)c2nc1SCC(=O)NC1CCCC1	none
Cn1cccc1Cc1nnc(SCC(=O)N2CCc3ccccc32)n1CCc1ccccc1	EBI2 antag 68 | EBI2 conf inactive | EBI2 agonist inactive | bGal counter inactive
COc1ccc(N(C)C(=O)c2sc(Cl)nc2C)cc1	none
O=S(=O)(Cc1ccccc1)N(O)c1ccccc1	none (no result: Myeloid diff 2)
CCOC(=O)C1(C)CCCN(C(=O)c2ccc(OC)cc2)C1 (stereo not given)	none
COc1ccc([C@H]2CC(=O)C=C(c3ccc(OC(F)(F)F)cc3)C2)cc1	EBI2 antag 68 | EBI2 conf inactive | EBI2 agonist inactive | bGal counter inactive
COc1ccc(NC(=O)c2sc(SCc3ccccc3)nc2N)cc1	EBI2 antag 88 | EBI2 conf 69 | EBI2 agonist inactive | bGal counter inactive
C=CCOc1ccc(/C=C2\SC(=Nc3cccnc3)NC2=O)cc1	none
CCOC(=O)C1C(C)N=C2SCC(=O)N2C1c1cccc(Br)c1 (stereo not given)	EBI2 antag 38 | EBI2 conf inactive | EBI2 agonist inactive | bGal counter inactive
COc1ccc(-c2cc(C(=O)NCc3ccc(Cl)cc3)no2)cc1OC	none
Cc1ccc(Oc2ccc(C(=O)NC3CCSC3=O)cn2)cc1 (stereo not given)	EBI2 antag 49 | EBI2 conf inactive | EBI2 agonist inactive | bGal counter inactive
COc1cc(-c2coc3c(C(=O)NCc4cccc(Cl)c4)cccc23)ccc1O	none
COc1ccc(NC(=O)COc2nsnc2N2CCCCC2)cc1	none
C/C(CC(=O)NC1CCCCC1)=N\NC(=O)COc1ccc(C)cc1Br	none
COc1ccccc1N1CCN(C(=O)/C=C/c2ccc(C)cc2)CC1	EBI2 antag 93.1 | EBI2 conf 84.8 | EBI2 agonist inactive | bGal counter inactive
COCCNC(=S)N1CCN(C(c2ccccc2)c2ccccc2)CC1	none
COc1ccc(CNC(=O)C2CCN(C(=O)c3ccc(-c4ccccc4)cc3)CC2)cc1	EBI2 antag 68.2 | EBI2 conf inactive | EBI2 agonist inactive | bGal counter inactive
COc1cc(F)cc(C2=CC(=O)C[C@H](c3ccc(F)cc3)C2)c1	EBI2 antag 52 | EBI2 conf inactive | EBI2 agonist inactive | bGal counter inactive
Cc1ccc(/C=C/C(=O)OCC(=O)NC(=O)NCc2ccccc2)cc1	EBI2 antag 46 | EBI2 conf inactive | EBI2 agonist inactive | bGal counter inactive
CCN1CCN(C(=O)/C=C/c2cccc(Cl)c2)CC1	EBI2 antag 75 | EBI2 conf inactive | EBI2 agonist inactive | bGal counter inactive
O=c1cc(N2CCCC2)c2ccccc2o1	none
COc1cccc(C(C(=O)NCC2CCCO2)N(C(=O)Cn2nnc3ccccc32)c2ccc(NC(C)=O)cc2)c1OC (stereo not given)	none
CC(OC(=O)c1cccnc1Cl)C(=O)Nc1ccc2c(c1)OCO2 (stereo not given)	none
CN(C)c1nnnn1-c1ccccc1Oc1ncc(C(F)(F)F)cc1Cl	none
COc1ccc(C(=O)/C=C2/c3ccccc3CC(C)(C)N2C)cc1OC	none
CCCCNC(=O)NNC(=O)c1cc(C)on1	none
CCn1c(SCc2c(Cl)cccc2Cl)nc2nc3c(cc2c1=O)CCCC3	none
O=c1oc2ccccc2cc1-c1nc2c(s1)CCc1ccccc1-2	none
CNC(=O)C[C@H]1C(=O)N(c2ccc(Br)cc2)C[C@@H]1C	none
COc1ccccc1-c1n[nH]c(=S)o1	none
Cc1cc(OCC(=O)N(C)Cc2ccccc2)cc(C)c1Cl	EBI2 antag 87 | EBI2 conf 65 | EBI2 agonist inactive | bGal counter inactive
CCC(C(=O)c1ccc2ncccc2c1)c1ccccc1 (stereo not given)	EBI2 antag 61 | EBI2 conf inactive | EBI2 agonist inactive | bGal counter inactive
Cc1ccc2[nH]c3c(c2c1)CN(C(=O)CN1c2ccc(F)cc2CCC1C)CC3 (stereo not given)	EBI2 antag 46 | EBI2 conf inactive | EBI2 agonist inactive | bGal counter inactive
CCCOc1ccc(C2=CC(=O)C[C@H](c3ccc(OC)cc3)C2)cc1	EBI2 antag 67 | EBI2 conf inactive | EBI2 agonist inactive | bGal counter inactive
Cc1cc(N2CCCC2=O)cc(C)c1S(=O)(=O)Nc1c(C)nn(C)c1C	none
CCOC(=O)N1CCN(C(=O)c2cc(-c3ccc(F)cc3)[nH]c2C)CC1	EBI2 antag 89 | EBI2 conf 86 | EBI2 agonist inactive | bGal counter inactive
O=C(COC(=O)/C=C/c1cccs1)NC(c1ccccc1)c1ccccc1	EBI2 antag 61.6 | EBI2 conf inactive | EBI2 agonist inactive | bGal counter inactive
COc1ccc([C@H]2CC(=O)C=C(C#CC(C)(C)C)C2)cc1	EBI2 antag 66 | EBI2 conf 67 | EBI2 agonist inactive | bGal counter inactive
O=C1C=C(c2ccc3c(c2)oc2ccccc23)C[C@@H](c2ccc(Cl)cc2)C1	EBI2 antag 62 | EBI2 conf inactive | EBI2 agonist inactive | bGal counter inactive
O=[N+]([O-])c1ccc(NN=Cc2cc(Br)ccc2O)nc1	EBI2 antag 59 (no result: Myeloid diff 2) | EBI2 conf inactive | EBI2 agonist inactive | bGal counter inactive
